Test results as given in ChEMBL document CHEMBL4028836, “Optimization of M4 positive allosteric modulators (PAMs): The discovery of VU0476406, a non-human primate in vivo tool compound for translational pharmacology” (Bioorg Med Chem Lett, 2017).
Active and inactive are the calls of the source. No cut-off for these calls is given here.

Legend:
[1] = Elimination half life in dog at 3 mg/kg, iv or po; type: ADME, organism-based, Canis lupus familiaris; settings: in vivo, read-out: beta t1/2 (converted)
[2] = Oral bioavailability in dog at 3 mg/kg; type: ADME, organism-based, Canis lupus familiaris; settings: in vivo
Outline: (§1)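 Dog IV and PO pharmacokinetics. Oral bioavailability from a 3 mg/kg suspension dose of the HCl salt.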

[3] = Volume of distribution at steady state in dog at 3 mg/kg, iv or po; type: ADME, organism-based, Canis lupus familiaris; settings: in vivo, read-out: Vdss; outline: as §1
[4] = Oral bioavailabilty in cynomolgus monkey at 10 mg/kg; type: ADME, organism-based, Macaca fascicularis; settings: in vivo
Outline: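 Cynomolgus monkey oral bioavailability from a 10 mg/kg solution dose of the HCl salt.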

[5] = Oral bioavailability in rat at 10 mg/kg; type: ADME, organism-based; settings: in vivo
Outline: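 Rat oral bioavailability from a 10 mg/kg solution dose. Separately, the HCl salt was dosed as a suspension.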

Cynomolgus monkey [6] = test: Elimination half life in cynomolgus monkey at 10 mg/kg, iv; type: ADME, organism-based, Macaca fascicularis; settings: in vivo
Cynomolgus monkey [7] = test: Volume of distribution at steady state in cynomolgus monkey at 10 mg/kg, iv; type: ADME, organism-based, Macaca fascicularis; settings: in vivo
[8] = molecular target: T1, Muscarinic acetylcholine receptor M4 (Homo sapiens) (UniProt P08173); test: Positive allosteric modulation of human M4 receptor expressed in CHO cells coexpressing Gqi5 assessed as increase in acetylcholine-induced calcium mobilization relative to acetylcholine; type: functional, cell-based
T1 sequence (whole entry): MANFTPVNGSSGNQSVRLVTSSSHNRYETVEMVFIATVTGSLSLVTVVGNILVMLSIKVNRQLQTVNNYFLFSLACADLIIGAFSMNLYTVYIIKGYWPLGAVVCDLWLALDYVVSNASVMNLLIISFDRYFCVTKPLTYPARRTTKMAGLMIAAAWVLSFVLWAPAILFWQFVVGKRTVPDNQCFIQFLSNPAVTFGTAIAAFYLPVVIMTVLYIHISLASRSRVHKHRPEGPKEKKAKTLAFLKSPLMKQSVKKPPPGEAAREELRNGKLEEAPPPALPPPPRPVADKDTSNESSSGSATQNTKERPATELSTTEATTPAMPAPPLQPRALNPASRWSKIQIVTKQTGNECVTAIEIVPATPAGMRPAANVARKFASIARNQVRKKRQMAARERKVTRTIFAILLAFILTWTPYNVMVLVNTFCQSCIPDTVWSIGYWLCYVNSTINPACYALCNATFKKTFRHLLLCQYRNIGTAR
Outline: (§2)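 Calcium mobilization in CHO cells expressing hM4 with Gqi5. Compound added in presence of a fixed EC20 concentration of acetylcholine. Values are means of three independent experiments, each run in triplicate.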

[9] = molecular target: T2, Muscarinic acetylcholine receptor M4 (Homo sapiens, UniProt P08173); test: Positive allosteric modulation of human M4 receptor expressed in CHO cells coexpressing Gqi5 assessed as increase in acetylcholine-induced calcium mobilization; type: functional, cell-based; outline: as §2
T2 sequence (P08173 whole entry): T1 sequence (whole entry)

Cytochrome P450 1A2 = molecular target: T3, Cytochrome P450 1A2 (Homo sapiens, UniProt P05177); test: Inhibition of CYP1A2 (unknown origin); type: ADME
T3 sequence (P05177 whole entry): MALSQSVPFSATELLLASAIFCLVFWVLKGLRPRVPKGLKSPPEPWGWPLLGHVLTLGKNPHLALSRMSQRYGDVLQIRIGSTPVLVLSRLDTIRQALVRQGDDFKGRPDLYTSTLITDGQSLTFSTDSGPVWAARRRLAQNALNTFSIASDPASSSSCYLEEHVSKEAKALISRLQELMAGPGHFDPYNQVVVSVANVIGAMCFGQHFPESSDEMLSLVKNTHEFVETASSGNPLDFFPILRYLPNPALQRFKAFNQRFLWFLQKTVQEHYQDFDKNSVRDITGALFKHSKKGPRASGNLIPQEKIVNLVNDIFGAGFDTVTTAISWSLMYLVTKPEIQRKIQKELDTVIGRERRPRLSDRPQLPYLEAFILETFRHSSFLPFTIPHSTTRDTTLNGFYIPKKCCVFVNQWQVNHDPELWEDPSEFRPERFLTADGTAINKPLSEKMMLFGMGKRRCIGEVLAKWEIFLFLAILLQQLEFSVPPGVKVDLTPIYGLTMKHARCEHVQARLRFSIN

Cytochrome P450 2C9 = Cytochrome P450 2C9 (Homo sapiens, UniProt P11712); test: Inhibition of CYP2C9 (unknown origin); type: ADME
Sequence of Cytochrome P450 2C9 (P11712 whole entry): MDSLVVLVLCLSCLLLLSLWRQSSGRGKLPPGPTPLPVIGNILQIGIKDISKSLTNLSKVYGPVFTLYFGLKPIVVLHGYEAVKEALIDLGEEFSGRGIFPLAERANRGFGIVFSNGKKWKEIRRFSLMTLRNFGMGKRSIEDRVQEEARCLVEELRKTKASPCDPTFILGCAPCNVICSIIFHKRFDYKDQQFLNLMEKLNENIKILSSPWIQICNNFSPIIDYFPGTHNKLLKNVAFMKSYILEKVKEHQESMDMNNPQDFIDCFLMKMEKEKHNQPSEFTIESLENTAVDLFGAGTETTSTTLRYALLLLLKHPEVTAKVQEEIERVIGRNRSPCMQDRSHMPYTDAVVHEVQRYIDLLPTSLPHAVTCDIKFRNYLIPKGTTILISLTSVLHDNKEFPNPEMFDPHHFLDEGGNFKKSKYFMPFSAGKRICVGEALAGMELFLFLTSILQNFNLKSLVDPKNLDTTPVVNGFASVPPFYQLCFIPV

Cytochrome P450 2D6 = Cytochrome P450 2D6 (Homo sapiens, UniProt P10635); test: Inhibition of CYP2D6 (unknown origin); type: ADME
Sequence of Cytochrome P450 2D6 (P10635 whole entry): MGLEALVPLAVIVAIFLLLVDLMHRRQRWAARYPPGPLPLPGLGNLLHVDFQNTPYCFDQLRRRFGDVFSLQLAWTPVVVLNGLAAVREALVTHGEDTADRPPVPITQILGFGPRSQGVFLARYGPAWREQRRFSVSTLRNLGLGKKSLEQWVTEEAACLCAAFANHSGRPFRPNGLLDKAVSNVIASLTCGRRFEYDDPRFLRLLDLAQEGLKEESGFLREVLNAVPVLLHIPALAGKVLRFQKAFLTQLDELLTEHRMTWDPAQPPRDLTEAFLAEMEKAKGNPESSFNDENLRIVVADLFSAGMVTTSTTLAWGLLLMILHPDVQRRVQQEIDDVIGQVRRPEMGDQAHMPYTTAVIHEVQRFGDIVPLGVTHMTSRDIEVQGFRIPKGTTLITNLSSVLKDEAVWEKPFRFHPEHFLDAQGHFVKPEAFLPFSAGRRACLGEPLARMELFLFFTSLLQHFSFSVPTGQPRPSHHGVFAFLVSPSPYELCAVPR

[10] = Unbound brain concentration in rat; type: ADME, tissue-based
MDR1 (P-gp) = test: Efflux ratio of permeability in MDCK2-MDR1 cells; type: ADME, cell-based, Canis lupus familiaris; settings: dog, MDCK-MDR1
[11] = Brain to plasma permeability coefficient, Kp of the compound in Sprague-Dawley rat at 0.1 to 0.2 mg/kg, iv measured at 0.25 hrs post dose; type: ADME, organism-based
Outline: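 Sprague-Dawley rats were dosed IV at 0.1–0.2 mg/kg, with brain and plasma sampled at 0.25 hr. Brain:plasma Kp was calculated, with Kp,uu where unbound fractions were available.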

Cytochrome P450 3A4 = Cytochrome P450 3A4 (Homo sapiens, UniProt P08684); test: Inhibition of CYP3A4 (unknown origin); type: ADME
Sequence of Cytochrome P450 3A4 (P08684 whole entry): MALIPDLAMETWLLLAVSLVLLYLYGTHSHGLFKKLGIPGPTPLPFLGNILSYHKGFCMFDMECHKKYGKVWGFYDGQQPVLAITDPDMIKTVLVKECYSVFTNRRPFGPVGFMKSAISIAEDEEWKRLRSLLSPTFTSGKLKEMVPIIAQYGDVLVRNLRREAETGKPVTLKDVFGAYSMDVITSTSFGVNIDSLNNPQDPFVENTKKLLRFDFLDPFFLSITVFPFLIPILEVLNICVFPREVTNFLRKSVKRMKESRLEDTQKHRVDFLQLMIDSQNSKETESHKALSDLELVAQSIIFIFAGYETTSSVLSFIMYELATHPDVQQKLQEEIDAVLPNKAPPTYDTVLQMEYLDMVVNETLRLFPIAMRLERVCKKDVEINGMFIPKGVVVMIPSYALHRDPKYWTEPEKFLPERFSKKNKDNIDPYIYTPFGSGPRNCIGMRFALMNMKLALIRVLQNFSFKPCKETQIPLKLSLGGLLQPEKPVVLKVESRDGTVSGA

Rattus norvegicus [12] = test: Elimination half-life in Sprague-Dawley rat at 0.1 to 1 mg/kg, iv; type: ADME, organism-based; settings: in vivo
[13] = Unbound plasma concentration in human; type: ADME, cell-free
[14] = Unbound plasma concentration in rat; type: ADME, cell-free
[15] = molecular target: Muscarinic acetylcholine receptor M4 (Rattus norvegicus) (UniProt P08485); test: Displacement of [3H]NMS from rat M4 receptor
Sequence of Muscarinic acetylcholine receptor M4 (Rattus norvegicus) (P08485 whole entry): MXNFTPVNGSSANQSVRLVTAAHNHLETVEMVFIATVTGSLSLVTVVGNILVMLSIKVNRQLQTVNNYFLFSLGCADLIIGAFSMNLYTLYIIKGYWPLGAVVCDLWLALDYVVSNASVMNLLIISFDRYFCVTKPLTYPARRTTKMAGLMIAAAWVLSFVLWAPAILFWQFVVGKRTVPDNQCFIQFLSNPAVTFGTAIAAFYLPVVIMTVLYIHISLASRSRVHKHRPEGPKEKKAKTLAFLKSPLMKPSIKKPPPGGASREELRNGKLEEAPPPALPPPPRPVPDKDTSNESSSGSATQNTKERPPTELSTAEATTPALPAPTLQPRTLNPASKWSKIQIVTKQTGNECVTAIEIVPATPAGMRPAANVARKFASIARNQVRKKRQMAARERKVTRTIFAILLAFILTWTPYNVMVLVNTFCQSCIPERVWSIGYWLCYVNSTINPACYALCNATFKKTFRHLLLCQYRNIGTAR
Outline: (§3)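 Competition binding of ACh against [3H]-N-methylscopolamine at M4 of each species. Combined with ACh concentration-response fold-shift Ca2+ mobilization data to fit operational model parameters (KB, α, β). n=3–4, each in duplicate.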

[16] = molecular target: Muscarinic acetylcholine receptor M4 (Rattus norvegicus) (UniProt P08485); test: Positive allosteric modulation of rat M4 receptor assessed as increase in acetylcholine-induced calcium mobilization relative to acetylcholine; type: functional
Outline: (§4)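 M4 PAM concentration-response curves measured by calcium mobilization at the stated species' receptor. Potency reported as EC50/pEC50 and efficacy as % of acetylcholine maximum.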

Macaca fascicularis [17] = species on record: Macaca fascicularis; test: Positive allosteric modulation of cynomolgus monkey M4 receptor assessed as increase in acetylcholine-induced calcium mobilization relative to acetylcholine; outline: as §4
Macaca fascicularis [18] = species on record: Macaca fascicularis; test: Displacement of [3H]NMS from cynomolgus monkey M4 receptor; outline: as §3
Canis lupus familiaris [19] = species on record: Canis lupus familiaris; test: Positive allosteric modulation of dog M4 receptor assessed as increase in acetylcholine-induced calcium mobilization relative to acetylcholine; outline: as §4
Macaca fascicularis [20] = species on record: Macaca fascicularis; test: Activity at cynomolgus monkey M2 receptor
Rattus norvegicus [21] = species on record: Rattus norvegicus; test: Activity at rat GABA-A receptor
Outline: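 Rat GABAA receptor, benzodiazepine site, radioligand binding in a broad secondary pharmacology panel. IC50 taken from binding. Functional follow-up was run at 10 μM.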

[22] = molecular target: T1, Muscarinic acetylcholine receptor M4 (Homo sapiens); test: Displacement of [3H]NMS from human M4 receptor; outline: as §3
Canis lupus familiaris [23] = species on record: Canis lupus familiaris; test: Activity at dog M2 receptor
Rattus norvegicus [24] = test: Volume of distribution at steady state […] in Sprague-Dawley rat at 0.1 to 1 mg/kg, iv; type: ADME, organism-based; settings: in vivo
Outline: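 IV pharmacokinetics in Sprague-Dawley rats at 0.1–1.0 mg/kg. CLp, elimination t½ and Vss derived.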

Cc1nnc2sc(C(=O)NCc3ccc(-c4cccnc4F)cc3)c(N)c2c1C.Cl
half-life [1]: 1 h
bioavailability [2]: 47%
Vd [3]: 0.7 L/kg
bioavailability [4]: 4.7%
bioavailability [5]: 54%
beta t1/2 (Cynomolgus monkey [6]): 1.3 h
Vdss (Cynomolgus monkey [7]): 0.87 L/kg

Cc1nnc2sc(C(=O)NCc3ccc(-c4cncc(F)c4)cc3)c(N)c2c1C
%max [8]: 78%
EC50 ([9]; read-out: EC50): 144 nM

Cc1nnc2sc(C(=O)NCc3ccc(-c4ccncc4)cc3)c(N)c2c1C
%max [8]: 83%
IC50 (Cytochrome P450 1A2): 9700 nM
IC50 (Cytochrome P450 2C9): 2300 nM
IC50 (Cytochrome P450 2D6): 1300 nM
fraction unbound [10]: 0.042
efflux ratio (MDR1 (P-gp)): 1.1
Kp [11]: 0.94
IC50 (Cytochrome P450 3A4): 340 nM
beta t1/2 (Rattus norvegicus [12]): 1.5 h
fraction unbound [13]: 0.013
fraction unbound [14]: 0.037
EC50 ([9]; read-out: EC50): 36 nM

Cc1nnc2sc(C(=O)NCc3ccc(-c4ccccc4)cc3)c(N)c2c1C
%max [8]: 49%
EC50 ([9]; read-out: EC50): 319 nM
EC50 ([9]; read-out: pEC50 (converted)): 295 nM

Cc1nnc2sc(C(=O)NCc3cccc(Br)c3)c(N)c2c1C
%max [8]: 84%
EC50 ([9]; read-out: EC50): 185 nM
EC50 ([9]; read-out: pEC50 (converted)): 170 nM

Cc1nnc2sc(C(=O)NCc3ccc(-c4ccnnc4)cc3)c(N)c2c1C
%max [8]: 96%
EC50 ([9]; read-out: EC50): 56 nM

Cc1nnc2sc(C(=O)NCc3ccc(-c4cccnc4F)cc3)c(N)c2c1C
%max [8]: 74%
Kb [15]: 370 nM
%max [16]: 72%
%max (Macaca fascicularis [17]): 64%
Kb (Macaca fascicularis [18]): 2100 nM
%max (Canis lupus familiaris [19]): 49%
Activity (Macaca fascicularis [20]): inactive
Activity (Rattus norvegicus [21]): inactive
Kb [22]: 2800 nM
Activity (Canis lupus familiaris [23]): inactive

Cc1nnc2sc(C(=O)NCc3ccc(-c4ccnc(F)c4)cc3)c(N)c2c1C
%max [8]: 92%
IC50 (Cytochrome P450 1A2): 2500 nM
IC50 (Cytochrome P450 2C9): 25000 nM
Vdss (Rattus norvegicus [24]): 0.5 L/kg
IC50 (Cytochrome P450 2D6): > 30000 nM
Kp [11]: 0.21
IC50 (Cytochrome P450 3A4): 24000 nM
beta t1/2 (Rattus norvegicus [12]): 1.7 h
fraction unbound [13]: 0.029
fraction unbound [14]: 0.002
EC50 ([9]; read-out: EC50): 58 nM

Cc1nnc2sc(C(=O)NCc3ccc(-c4cccnc4)cc3)c(N)c2c1C
%max [8]: 63%
EC50 ([9]; read-out: EC50): 103 nM

Cc1nnc2sc(C(=O)NCc3ccccc3-c3ccccc3)c(N)c2c1C
%max [8]: 30%
EC50 ([9]; read-out: EC50): > 10000 nM
